The results in this text go back to ChEMBL document CHEMBL1255256, “Bobel-24 activity against Cryptosporidium parvum in cell culture and in a SCID mouse model” (Antimicrob Agents Chemother, 2008).

Calls of active or inactive are those of the source. The rule behind the calls is not given here.

The test system of series [1] is Cryptosporidium parvum. Put plainly: Antimicrobial activity against Cryptosporidium parvum infected in HCT8 cells assessed as decrease in parasite count at 22 to 90 uM after 48 hrs. To be noted: HCT-8. Format: functional, organism-based. In short, it runs like this: (§1)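 HCT-8 monolayers inoculated with 8 × 10^5 oocysts/ml, then incubated with 90, 45 or 22 μM compound (DMSO stock diluted in PBS). Fixed cultures stained with rhodamine-C3C3 mAb; developmental stages (meronts, gamonts) counted per field over 30 fields, mean of four replicate wells ± SD; percent growth inhibition versus medium and inhibition score (0–4).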

Series [2] relates to Cryptosporidium parvum. Put plainly: Antimicrobial activity against Cryptosporidium parvum infected in SCID mouse assessed as decrease in oocyst shedding at 125 mg/kg/day, po for 2 weeks and measured 3 to 7 days after treatment. The format is functional, organism-based. The method in brief: (§2)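 Female C.B-17 SCID mice, 7 weeks old, infected orally with 1 × 10^7 oocysts in PBS; chronic infection allowed for 25 days. Compound suspended with polyvinylpyrrolidone, given orally at 250 (n=10) or 125 (n=10) mg/kg/day for 2 weeks; controls were PVP in water and untreated mice. Oocysts per 50 μl concentrated feces counted by IIF every 3 days; ANOVA with LSD.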

Series [3] relates to Cryptosporidium parvum. Put plainly: Antiparasitic activity against Cryptosporidium parvum infected into human HCT-8 cells assessed as growth inhibition at 90 uM after 48 hrs. Format: functional. Particulars: HCT-8, 48 h, read-out: GI. In short, it runs like this: (§3)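 Confluent HCT-8 monolayers inoculated with 8 × 10^5 excysted oocysts/ml, then infected cells treated with 90 μM compound (DMSO stock diluted in PBS) at 37°C in 5% CO2 (24 h per table footnote; 48 h per text). Fixed cells stained with rhodamine-labeled C3C3 mAb; meronts and gamonts counted in 30 fields/well, four replicate wells; percent inhibition and inhibition score versus medium control.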

In series [4] the test system is Cryptosporidium parvum. As to the kind of experiment: Antimicrobial activity against Cryptosporidium parvum infected in SCID mouse assessed as decrease in oocyst shedding at 250 mg/kg/day, po for 2 weeks and measured 3 to 7 days after treatment. The format is functional, organism-based. In short, it runs like this:
as §2

In series [5] the test system is Cryptosporidium parvum. Put plainly: Antimicrobial activity against Cryptosporidium parvum infected in HCT8 cells assessed as growth inhibition rate at 22 to 90 uM after 48 hrs. To be noted: HCT-8. Format: functional, organism-based. The method in brief: as §1
The subject of series [6] is Cryptosporidium parvum. As to the kind of experiment: Antimicrobial activity against Cryptosporidium parvum infected in HCT8 cells assessed as growth inhibition at 90 uM pretreated for 30 min before infection measured after 48 hrs. Particulars: HCT-8, read-out: GI. The format is functional. In short, it runs like this: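 HCT-8 cells preincubated with 90 μM compound at 37°C for 30 min, then infected with excysted oocysts (8 × 10^5/ml). Meronts and gamonts counted after rhodamine-C3C3 mAb staining, 30 fields/well, four replicate wells; percent inhibition versus medium control and inhibition score.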

The subject of series [7] is Cryptosporidium parvum. As to the kind of experiment: Antiparasitic activity against Cryptosporidium parvum infected into human HCT-8 cells assessed as growth inhibition at 45 uM after 48 hrs. The format is functional. To be noted: HCT-8, 48 h, read-out: GI. The method in brief: as §1
A further series concerns HCT-8. Put plainly: Cytotoxicity against human HCT8 cells assessed as cell viability by MTT assay. Format: cell-based. The method in brief:
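HCT-8 cells exposed to compound and viability measured by MTT assay as percent viable cells.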

The subject of series [8] is Cryptosporidium parvum. As to the kind of experiment: Antimicrobial activity against Cryptosporidium parvum infected in SCID mouse assessed as decrease in oocyst shedding at 125 mg/kg/day, po for 2 weeks and measured every 3 days during treatment. The format is functional, organism-based. The method in brief: as §2
The test system of series [9] is Cryptosporidium parvum. Put plainly: Antimicrobial activity against Cryptosporidium parvum DE infected in HCT8 cells assessed as growth inhibition at 90 uM after 24 hrs. Particulars: HCT-8, 24 h, read-out: GI. The format is functional. In short, it runs like this:
as §3

The subject of series [10] is Cryptosporidium parvum. As to the kind of experiment: Antiparasitic activity against Cryptosporidium parvum sprozoites assessed as growth inhibition at 90 uM after 48 hrs. The format is functional. Particulars: read-out: GI. In short, it runs like this: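 Excysted sporozoite suspension incubated with 90 μM compound at 37°C for 30 min, then used to infect confluent HCT-8 monolayers. Developmental stages counted after rhodamine-C3C3 mAb staining, 30 fields/well, four replicate wells; percent inhibition versus medium control and inhibition score.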

Series [11] relates to Cryptosporidium parvum. Put plainly: Antiparasitic activity against Cryptosporidium parvum infected into human HCT-8 cells assessed as growth inhibition at 22 uM after 48 hrs. Particulars: HCT-8, 48 h, read-out: GI. The format is functional. In short, it runs like this: as §1

Consider `Oc1c(I)cc(I)cc1I`, for which the Activity entry was “Dose-dependent effect” in the series on Cryptosporidium parvum [1], “Dose-dependent effect” with Cryptosporidium parvum [5] and “Non-toxic” in the series with HCT-8. For the same compound, the result with Cryptosporidium parvum [2] and in the series with Cryptosporidium parvum [4] was inactive. Moreover, the inhibition of growth at 90 µM in the series with Cryptosporidium parvum [3] was 96.5%; in the series on Cryptosporidium parvum [6] it was 36%; in the series with Cryptosporidium parvum [9] it was 99.6%; in the series on Cryptosporidium parvum [10], 27.8%. Further, in the series with Cryptosporidium parvum [7], the inhibition of growth at 45 µM was found to be 92.5%. For the same compound, the result in the series with Cryptosporidium parvum [8] was Active. The inhibition of growth at 22 µM with Cryptosporidium parvum [11] was determined as 50.1%.
